{"source": "ChEMBL document CHEMBL2434878", "about": "“Synthesis and antimycobacterial activity of analogues of the bioactive natural products sampangine and cleistopholine” (Eur J Med Chem, 2013)", "data": [{"test_system": "Mycobacterium tuberculosis variant bovis", "experiment": "Antimicrobial activity against Mycobacterium bovis AN5 expressing luciferase reporter gene assessed as growth inhibition after 6 days by luminometry", "format": "functional", "conditions": "AN5, 144 h", "method_in_brief": "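Other mycobacteria (M. avium ssp. avium ATCC 15769, ssp. paratuberculosis ATCC 19698, M. bovis AN5) were grown in 7H9 with 10% OADC and 0.2% glycerol; M. bovis had 0.05% Tween 80 in place of glycerol, and paratuberculosis had mycobactin J (2 mg/ml); all were grown at 39 °C. Serial dilutions were tested by the luciferase luminometry assay and the 50% growth-reduction concentration was read.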", "units": {"GI50": "nM"}, "values": [{"smiles": "O=C1c2ccccc2C(=O)c2c(O)cc(-c3ccccc3)cc21", "GI50": 800}, {"smiles": "COc1ccc(-c2cc(O)c3c(c2)C(=O)c2ccccc2C3=O)cc1", "GI50": 380}, {"smiles": "CN(C)/C=C/c1nc(-c2ccccc2)cc2c1C(=O)c1ccccc1C2=O", "GI50": 640}, {"smiles": "COc1ccc(-c2cc3c(c(/C=C/N(C)C)n2)C(=O)c2ccccc2C3=O)cc1", "GI50": 470}, {"smiles": "CN(C)/C=C/c1nc(-c2ccc(F)cc2)cc2c1C(=O)c1ccccc1C2=O", "GI50": 480}, {"smiles": "CN(C)/C=C/c1nc(-c2ccc(Cl)cc2)cc2c1C(=O)c1ccccc1C2=O", "GI50": 490}, {"smiles": "Cc1ccc(-c2cc3c(c(/C=C/N(C)C)n2)C(=O)c2ccccc2C3=O)cc1", "GI50": 580}, {"smiles": "O=C1c2ccccc2-c2nccc3nc(-c4ccccc4)cc1c23", "GI50": 670}, {"smiles": "COc1ccc(-c2cc3c4c(nccc4n2)-c2ccccc2C3=O)cc1", "GI50": 520}, {"smiles": "O=C1c2ccccc2-c2nccc3nc(-c4ccc(F)cc4)cc1c23", "GI50": 670}]}]}
